Assay outcomes from PubChem BioAssay.
OX1R antag-1 – OX1R (HCRTR1) antagonists, primary screen, fluorescence, CHO/OX1R cells, Fluo-8 calcium, orexin A | Orexin/Hypocretin receptor type 1 (Homo sapiens), O43613 | Fluo-8 calcium fluorescence | inhibition, % at 5 µM | actives 0.43% (n = 330,000) | AID 434989, 2010;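 active = inhibition above its plate's threshold, mean inhibition of all tested compounds on the plate plus 3 SD, cut at about 37% in these data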;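 note: 0% = orexin A challenge wells and 100% = SB-334867-A antagonist wells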
CHO parental Ca – ATP-evoked calcium signal inhibitors, parental CHO, primary screen, counter-screen for OX1R antagonist project, cell-based, fluorescence, Fluo-8 calcium dye | parental CHO-K1, ATP-induced calcium, Fluo-8 fluorescence | inhibition, % at 5.6 µM | actives 0.63% (n = 330,000) | AID 463079, 2010;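 active = inhibition above that plate's mean sample inhibition plus 3 SD, cut at about 26% in these data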;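 note: 0% = ATP-challenged DMSO wells and 100% = DMSO wells without ATP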
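Assay system: untransfected parental CHO cell line. Also added: ATP agonist challenge. Dosing: one dose, 5.6 µM nominal. Measured by: Fluo-8 fluorescence. Read-out: % inhibition. Benchmarks: ATP wells versus no-ATP DMSO wells. Repeats: no replicates.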
TAAR1 antagonist – human TAAR1 antagonists, primary screen, Fluo-8 calcium fluorescence, CHO RD-HGA16 cells. AID 624466, 2012. inhibition, % at 3 µM. actives 1.5% (n = 360,000). antagonist;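 active = inhibition above a per-plate cutoff, the mean inhibition of test compounds on that plate plus 3 SD, cut at about 49% in these data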;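 note: 0% = DMSO plus EC80 beta-PEA response and 100% = DMSO alone without agonist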
Target sequence (Q96RJ0 whole entry, looked up): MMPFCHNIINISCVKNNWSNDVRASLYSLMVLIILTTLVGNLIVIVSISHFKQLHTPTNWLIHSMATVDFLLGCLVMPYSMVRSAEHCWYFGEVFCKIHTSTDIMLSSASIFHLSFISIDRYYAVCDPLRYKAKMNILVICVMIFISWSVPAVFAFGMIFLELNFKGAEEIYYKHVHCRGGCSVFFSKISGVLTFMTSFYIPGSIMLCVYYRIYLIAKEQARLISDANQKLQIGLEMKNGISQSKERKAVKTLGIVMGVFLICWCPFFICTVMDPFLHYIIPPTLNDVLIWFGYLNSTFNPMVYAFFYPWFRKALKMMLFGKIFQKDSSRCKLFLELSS
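Assay system: RD-HGA16 CHO cells with stable hTAAR1 and Gα16 / Reagent: EC80 β-phenethylamine stimulus / Doses: 3 µM, single point / Timing: dye loading 75 min at 37 °C, then 30 min room temperature / Measured by: Fluo-8 intracellular calcium dye fluorescence, real-time kinetic reads / Controls: vehicle wells and EC80 agonist wells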
OX1R antag-2 – antagonists of human orexin 1 receptor (OX1R). inhibition, % at 6.6 µM. OX1R-expressing cells, FRET antagonist read-out. actives 1.8% (n = 330,000). AID 485270, 2010; in the data active = inhibition mostly above about 38%, no sharp cut-off; inactive = mostly below about 40%;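 note: 0% = agonist challenge alone and 100% = reference antagonist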
TAAR1 agonist – human TAAR1 agonists, primary screen, Fluo-8 calcium fluorescence, CHO RD-HGA16 cells. Trace amine-associated receptor 1 (Homo sapiens), Q96RJ0. vehicle wells 0%, saturating PEA agonist 100%. activation, % at 3 µM. actives 0.99% (n = 360,000);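 active = activation above the mean activation of all test compounds in the run plus 3 SD, cut at about 38% in these data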
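Assay system – CHO-derived RD-HGA16 cells with stable Gα16 and human TAAR1 · Compound dosing – one-point dosing at 3 µM (nominal) · Incubation – 17-24 h seeding, 75 min 37 °C dye, 30 min RT · Measured by – kinetic Fluo-8 calcium fluorescence · Control set – DMSO vehicle as 0%, PEA at EC100 as 100% · Repeats – single well for each compound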
GPR7 antag – GPR7 receptor antagonists, primary screen, cell-based, fluorescence, single concentration; Neuropeptides B/W receptor type 1 (Homo sapiens), P48145; GPR7-expressing cells, fluorescence antagonist assay; inhibition, % at 4.4 µM; actives 1.1% (n = 290,000); AID 1861, 2009; in the data active = inhibition above about 16%, passing the limit was not always enough;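 note: cells stimulated with the agonist NPW; 0% = agonist with vehicle and 100% = vehicle without agonist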
Numbers without * were called inactive; nt = not tested or not shown. Only some compounds are listed: those with a hit (about 4.6% of all), similar ones and a draw of the others.

SMILES	OX1R antag-1	CHO parental Ca	TAAR1 antagonist	OX1R antag-2	TAAR1 agonist	GPR7 antag
COc1cccc(/C=N/Nc2ccnc(=O)[nH]2)c1O	-4	-2	-4	10	2	-14
CCN(C(=O)c1c(C)noc1C)c1c(N)n(Cc2ccccc2)c(=O)[nH]c1=O	-15	1	12	6	1	nt
COc1cc(CCC(=O)OCc2nnc(-c3ccccc3)o2)cc(OC)c1OC	-20	-26	-7	13	8	-9
O=C(COC(=O)c1ccc(Br)o1)NCCNC(=O)COC(=O)c1ccc(Br)o1	-23	-6	-13	21	6	nt
O=C(N1CCOCC1)C1(c2ccc(Cl)cc2)CCCC1	-20	-9	-7	1	13	-9
O=C(Nc1ccn(CCCNCC2CCCO2)c(=O)n1)OCc1ccccc1 (stereo not drawn)	nt	nt	-24	nt	4	nt
Cc1ccc(S(=O)(=O)Nc2ccccc2-c2ccccc2NS(=O)(=O)c2ccc(C)cc2)cc1	-10	-5	49*	59	0	21
Cc1cccc(NC(=O)c2ccc([N+](=O)[O-])s2)n1	-3	12	-6	36*	1	-10
O=C(CNC(=O)c1cccs1)OCC(=O)c1ccc([N+](=O)[O-])cc1	4	-11	-12	34	0	-7
COc1cc(NC(=O)c2cccc3c2C(=O)N(C2CCCCC2)C3)cc(OC)c1OC	-10	-29	53*	20	2	9
Cc1cccc(OCCn2nc(C(=O)O)c3ccccc3c2=O)c1	-24	-17	10	31	16	-9
COC(=O)C1CCN(C(=O)c2cc(-c3ccc(Cl)s3)nc3ccccc23)CC1	14	2	57*	1	9	nt
C=CCn1c(C)cc(C(=O)CSc2nc3ccccc3o2)c1C	41*	43*	15	35	2	-6
O=c1nccc(N/N=C/c2ccccc2O)[nH]1	nt	nt	-9	nt	38*	-10
CCOc1ncccc1C(=O)Nc1ccc(C)c(S(=O)(=O)N2CCCCCC2)c1	55*	34*	40	4	4	nt
COC(=O)[C@]12CCCCC=C1N(Cc1ccc(Cl)cc1Cl)C(=O)[C@H](CC(=O)N1CCN(C(=O)c3ccco3)CC1)C2	nt	nt	1	nt	4	nt
CCC(CC)N=C1NS(=O)(=O)c2cc([N+](=O)[O-])ccc21	-7	-12	7	55*	3	-6
Cc1nn(-c2nc3ccccc3s2)c(C)c1Oc1ccccc1O	67*	32*	nt	38	nt	-9
COC(=O)c1c(-c2ccc(S(C)(=O)=O)cc2)sc2ccc(OC)cc12	6	-12	49*	3	9	nt
CCOC(=O)C1C(=O)OC(C)(C)C1C(C)C(=O)c1ccc(C)cc1C (stereo not drawn)	-9	-22	11	14	8	-6
Cn1c(O)c(/C=C2\C=Nc3ccccc32)sc1=Nc1ccc(C(=O)O)cc1	0	-2	-2	4	1	-16
O=C(CC1C(=O)NCCN1CC1CCCCC1)NCc1ccc(F)cc1 (stereo not drawn)	-16	-22	5	5	0	-1
CC1(C)C2([N+](=O)[O-])CN3CC1([N+](=O)[O-])CN(C2)C3C(O)C(O)C(O)CO (stereo not drawn)	-2	9	-34	-6	1	-8
COCCOC(=O)c1c(C)n(C)c2ccc(OC(=O)c3ccco3)cc12	-28	-20	6	7	5	4
CC(C)n1c(CSCc2ccc(Cl)cc2Cl)n[nH]c1=S	-11	-17	14	26	1	-7
O=C(Nc1ccc(Cl)c(Cl)c1)N1CCCCCC1	19	33*	-26	11	0	-1
Cc1ccccc1S(=O)(=O)Cc1ccc(C(=O)NC(C)c2ccc3c(c2)OCCO3)o1 (stereo not drawn)	-6	-15	36	15	8	-10
CCc1ccc(S(=O)(=O)/N=C2\C=C(Nc3ccc(C(=O)O)cc3)C(=O)c3ccccc32)cc1	-11	-16	25	52*	9	-29
COc1ccc2sc3c(=O)[nH]c4ccccc4c3c2c1	4	-18	-4	39	18	2
CCOC(=O)c1ccc(-c2ccc3c(=O)c4ccccc4n(C)c3c2)cc1F	8	-3	6	66*	7	-1
